Assay results as given in ChEMBL document CHEMBL4411287, “Discovery and optimization of a series of 3-substituted indazole derivatives as multi-target kinase inhibitors for the treatment of lung squamous cell carcinoma” (Eur J Med Chem, 2019).

How the values were obtained:
[1] = molecular target: T1, Ephrin type-B receptor 2 (Homo sapiens) (UniProt P29323); assay: Inhibition of EPH-B2 (unknown origin) at 1000 nM relative to control
T1 sequence (whole entry): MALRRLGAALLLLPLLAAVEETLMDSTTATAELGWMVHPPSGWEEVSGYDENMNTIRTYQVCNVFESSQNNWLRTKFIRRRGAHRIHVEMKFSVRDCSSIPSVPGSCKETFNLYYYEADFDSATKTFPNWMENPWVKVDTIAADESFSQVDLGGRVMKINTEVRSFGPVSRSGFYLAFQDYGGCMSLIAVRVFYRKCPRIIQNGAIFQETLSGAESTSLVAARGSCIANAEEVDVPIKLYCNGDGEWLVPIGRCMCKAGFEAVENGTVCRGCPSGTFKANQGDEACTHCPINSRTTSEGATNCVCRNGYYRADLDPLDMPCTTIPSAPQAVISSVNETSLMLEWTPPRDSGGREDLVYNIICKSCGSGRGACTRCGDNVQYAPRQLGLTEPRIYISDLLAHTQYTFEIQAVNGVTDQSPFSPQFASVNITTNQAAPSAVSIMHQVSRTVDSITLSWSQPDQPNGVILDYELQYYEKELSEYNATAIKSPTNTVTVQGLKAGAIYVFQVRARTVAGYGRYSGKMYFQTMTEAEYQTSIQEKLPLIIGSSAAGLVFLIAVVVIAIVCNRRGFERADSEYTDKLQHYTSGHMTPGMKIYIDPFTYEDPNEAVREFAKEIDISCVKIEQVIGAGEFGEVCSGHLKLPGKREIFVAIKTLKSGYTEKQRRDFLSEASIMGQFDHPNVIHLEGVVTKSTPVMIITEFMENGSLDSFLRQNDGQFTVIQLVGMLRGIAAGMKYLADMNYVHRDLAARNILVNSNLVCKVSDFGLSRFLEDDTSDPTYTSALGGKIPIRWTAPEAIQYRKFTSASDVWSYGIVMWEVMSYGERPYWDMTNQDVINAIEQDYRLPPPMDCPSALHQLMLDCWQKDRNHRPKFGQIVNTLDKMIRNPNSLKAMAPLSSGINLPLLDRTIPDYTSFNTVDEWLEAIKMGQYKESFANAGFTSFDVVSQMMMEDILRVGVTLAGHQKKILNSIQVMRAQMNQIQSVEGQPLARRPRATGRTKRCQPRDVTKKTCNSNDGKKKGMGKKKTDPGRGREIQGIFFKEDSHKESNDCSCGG
Outline: (§1)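 Purified recombinant kinase domains run in ELISA on precoated poly(Glu,Tyr) 4:1 (20 µg/mL) with 10 µM ATP in 50 mM HEPES pH 7.4, 50 mM MgCl2, 0.5 mM MnCl2, 0.2 mM Na3VO4, 1 mM DTT; 1% DMSO control; 60 min at 37 °C. Phosphotyrosine read by PY99 antibody, HRP anti-mouse IgG, OPD/H2O2 at 490 nm; inhibition = [1−A490/A490control]×100%; two separate experiments.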

[2] = molecular target: Angiopoietin-1 receptor (Homo sapiens) (UniProt Q02763); assay: Inhibition of Tie-2 (unknown origin) at 10 nM relative to control
Chain of Angiopoietin-1 receptor (Homo sapiens) (Q02763 whole entry): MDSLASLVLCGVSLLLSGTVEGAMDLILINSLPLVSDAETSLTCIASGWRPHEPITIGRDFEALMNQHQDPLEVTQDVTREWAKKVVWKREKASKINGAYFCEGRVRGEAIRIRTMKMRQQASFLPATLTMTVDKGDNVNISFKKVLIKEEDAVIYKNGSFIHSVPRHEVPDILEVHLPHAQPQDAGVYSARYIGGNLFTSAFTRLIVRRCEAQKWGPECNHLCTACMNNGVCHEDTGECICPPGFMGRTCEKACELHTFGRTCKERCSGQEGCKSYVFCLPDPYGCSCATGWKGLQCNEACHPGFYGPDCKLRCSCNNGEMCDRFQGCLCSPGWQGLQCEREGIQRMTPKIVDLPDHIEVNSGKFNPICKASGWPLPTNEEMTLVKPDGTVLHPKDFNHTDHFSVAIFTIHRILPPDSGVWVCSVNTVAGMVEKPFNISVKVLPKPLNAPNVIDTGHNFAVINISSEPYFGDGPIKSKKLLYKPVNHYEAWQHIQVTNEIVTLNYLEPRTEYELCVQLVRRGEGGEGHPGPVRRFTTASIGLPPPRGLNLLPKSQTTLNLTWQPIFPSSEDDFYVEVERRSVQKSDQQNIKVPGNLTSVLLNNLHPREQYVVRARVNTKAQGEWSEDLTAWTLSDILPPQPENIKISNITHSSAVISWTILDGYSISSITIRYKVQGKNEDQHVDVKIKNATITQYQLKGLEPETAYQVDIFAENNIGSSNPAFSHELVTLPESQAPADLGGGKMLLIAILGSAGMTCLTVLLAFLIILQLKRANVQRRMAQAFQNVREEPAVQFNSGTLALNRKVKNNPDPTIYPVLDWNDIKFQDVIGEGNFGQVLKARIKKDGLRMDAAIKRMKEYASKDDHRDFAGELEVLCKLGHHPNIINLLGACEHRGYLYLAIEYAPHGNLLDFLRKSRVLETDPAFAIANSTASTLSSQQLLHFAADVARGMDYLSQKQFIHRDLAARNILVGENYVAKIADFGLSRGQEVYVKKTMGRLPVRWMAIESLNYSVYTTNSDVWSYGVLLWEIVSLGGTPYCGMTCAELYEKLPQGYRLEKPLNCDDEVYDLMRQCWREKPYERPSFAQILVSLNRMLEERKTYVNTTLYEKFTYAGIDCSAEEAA
Outline: (§2)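 ELISA with purified recombinant kinase on plates precoated with poly(Glu,Tyr) 4:1 at 20 µg/mL. ATP 10 µM in HEPES pH 7.4 buffer with MgCl2, MnCl2, Na3VO4 and DTT. Run 60 min at 37 °C. Detected with anti-phosphotyrosine PY99, HRP secondary antibody and o-phenylenediamine, read at 490 nm. Inhibition % = [1 − A490/A490 control]×100. 1% DMSO as negative control.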

[3] = molecular target: Vascular endothelial growth factor receptor 2 (Homo sapiens) (UniProt P35968); assay: Inhibition of VEGFR2 (unknown origin) at 1000 nM relative to control; outline: as §2
Chain of Vascular endothelial growth factor receptor 2 (Homo sapiens) (P35968 whole entry): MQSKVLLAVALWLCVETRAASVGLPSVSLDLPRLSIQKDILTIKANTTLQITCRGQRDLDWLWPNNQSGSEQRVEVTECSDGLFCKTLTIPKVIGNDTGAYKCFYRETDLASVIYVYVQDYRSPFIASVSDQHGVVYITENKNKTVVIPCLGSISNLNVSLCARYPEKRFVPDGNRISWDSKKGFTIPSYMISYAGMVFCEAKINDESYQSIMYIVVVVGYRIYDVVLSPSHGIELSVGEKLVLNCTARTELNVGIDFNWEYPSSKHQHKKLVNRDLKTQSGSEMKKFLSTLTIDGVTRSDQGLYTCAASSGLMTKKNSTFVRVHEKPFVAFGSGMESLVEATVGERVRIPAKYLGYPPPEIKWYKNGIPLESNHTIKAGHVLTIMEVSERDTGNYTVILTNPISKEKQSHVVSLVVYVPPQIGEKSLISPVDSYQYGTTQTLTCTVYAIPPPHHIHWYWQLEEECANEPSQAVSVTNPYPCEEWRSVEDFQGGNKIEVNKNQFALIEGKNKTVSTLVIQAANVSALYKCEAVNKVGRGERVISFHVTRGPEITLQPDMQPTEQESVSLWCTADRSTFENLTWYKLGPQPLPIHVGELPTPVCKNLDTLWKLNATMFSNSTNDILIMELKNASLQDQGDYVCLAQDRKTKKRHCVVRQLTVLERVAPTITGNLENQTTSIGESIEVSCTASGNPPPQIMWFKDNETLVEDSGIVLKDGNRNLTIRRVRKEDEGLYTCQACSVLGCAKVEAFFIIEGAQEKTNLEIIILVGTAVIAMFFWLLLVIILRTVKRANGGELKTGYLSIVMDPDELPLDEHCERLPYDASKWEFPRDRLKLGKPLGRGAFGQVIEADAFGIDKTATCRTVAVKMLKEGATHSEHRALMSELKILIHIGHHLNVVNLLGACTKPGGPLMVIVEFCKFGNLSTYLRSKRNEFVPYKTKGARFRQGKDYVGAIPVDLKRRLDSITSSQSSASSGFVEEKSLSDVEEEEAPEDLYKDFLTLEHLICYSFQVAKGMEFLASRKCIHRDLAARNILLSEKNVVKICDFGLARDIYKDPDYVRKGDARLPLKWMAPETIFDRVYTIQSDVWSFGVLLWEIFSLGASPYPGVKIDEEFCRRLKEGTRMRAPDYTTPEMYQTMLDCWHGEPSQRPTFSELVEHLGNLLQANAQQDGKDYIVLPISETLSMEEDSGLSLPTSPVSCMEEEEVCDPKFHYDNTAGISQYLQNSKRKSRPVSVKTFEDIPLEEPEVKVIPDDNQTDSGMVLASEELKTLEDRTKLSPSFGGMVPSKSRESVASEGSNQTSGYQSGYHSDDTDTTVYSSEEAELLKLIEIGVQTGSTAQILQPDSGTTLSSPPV

[4] = molecular target: Fibroblast growth factor receptor 4 (Homo sapiens) (UniProt P22455); assay: Inhibition of FGFR4 (unknown origin) at 100 nM relative to control; outline: as §1
[5] = molecular target: Cyclin-dependent kinase 4 (Homo sapiens) (UniProt P11802); assay: Inhibition of CDK4 (unknown origin) at 100 nM relative to control
[6] = molecular target: Receptor tyrosine-protein kinase erbB-2 (Homo sapiens) (UniProt P04626); assay: Inhibition of ErbB2 (unknown origin) at 1000 nM relative to control; outline: as §1
Chain of Receptor tyrosine-protein kinase erbB-2 (Homo sapiens) (P04626 whole entry): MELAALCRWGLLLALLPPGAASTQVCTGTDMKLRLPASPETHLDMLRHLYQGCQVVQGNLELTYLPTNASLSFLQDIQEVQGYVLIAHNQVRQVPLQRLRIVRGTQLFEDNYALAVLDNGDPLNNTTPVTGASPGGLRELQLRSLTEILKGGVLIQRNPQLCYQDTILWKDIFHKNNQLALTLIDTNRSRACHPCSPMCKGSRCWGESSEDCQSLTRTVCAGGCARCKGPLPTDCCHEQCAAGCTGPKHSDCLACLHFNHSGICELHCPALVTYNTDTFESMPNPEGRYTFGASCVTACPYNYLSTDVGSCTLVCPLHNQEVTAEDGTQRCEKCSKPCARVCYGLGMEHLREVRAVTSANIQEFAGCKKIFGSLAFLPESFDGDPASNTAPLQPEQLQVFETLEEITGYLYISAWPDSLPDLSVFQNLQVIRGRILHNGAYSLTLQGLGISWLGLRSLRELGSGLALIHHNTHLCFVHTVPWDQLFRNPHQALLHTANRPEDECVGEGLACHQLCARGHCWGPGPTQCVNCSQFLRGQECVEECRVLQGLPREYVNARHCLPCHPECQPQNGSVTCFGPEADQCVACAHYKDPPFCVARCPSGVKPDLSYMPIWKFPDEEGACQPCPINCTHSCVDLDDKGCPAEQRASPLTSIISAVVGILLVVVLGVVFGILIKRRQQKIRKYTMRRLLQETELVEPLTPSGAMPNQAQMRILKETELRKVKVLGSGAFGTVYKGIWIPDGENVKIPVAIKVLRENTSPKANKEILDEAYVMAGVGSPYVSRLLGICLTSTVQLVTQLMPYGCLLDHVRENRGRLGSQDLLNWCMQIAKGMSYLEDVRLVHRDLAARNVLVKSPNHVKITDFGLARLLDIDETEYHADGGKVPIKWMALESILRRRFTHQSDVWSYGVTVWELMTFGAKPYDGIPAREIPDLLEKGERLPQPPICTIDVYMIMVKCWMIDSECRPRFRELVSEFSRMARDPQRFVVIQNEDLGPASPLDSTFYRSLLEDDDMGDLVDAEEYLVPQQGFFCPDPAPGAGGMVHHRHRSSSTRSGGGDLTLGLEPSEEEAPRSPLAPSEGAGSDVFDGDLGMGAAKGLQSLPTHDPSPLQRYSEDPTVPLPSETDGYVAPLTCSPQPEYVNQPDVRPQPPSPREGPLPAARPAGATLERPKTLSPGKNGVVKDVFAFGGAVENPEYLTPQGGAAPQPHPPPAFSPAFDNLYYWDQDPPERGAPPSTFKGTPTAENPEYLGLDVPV

[7] = molecular target: Receptor-type tyrosine-protein kinase FLT3 (Homo sapiens) (UniProt P36888); assay: Inhibition of FLT-3 (unknown origin) at 100 nM relative to control; outline: as §1
[8] = molecular target: Angiopoietin-1 receptor (Homo sapiens) (UniProt Q02763); assay: Inhibition of Tie-2 (unknown origin) at 1000 nM relative to control; outline: as §2
[9] = Cmax in ICR(CD-1) mouse at 10 mg/kg, po administered via gavage by triple quadrupole mass spectrometric analysis; assay type: ADME, organism-based; set-up: dose 10 mg/kg, route oral; details: in vivo
Outline: (§3)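 Oral gavage at 1 mg/mL in 1% Tween80/water to male ICR mice (18-22 g, n=3). Plasma sampled at 0.25, 0.5, 1, 2, 4, 8 and 24 h, protein precipitated with methanol:acetonitrile (1:1) containing internal standard, and quantified by UPLC-triple quadrupole MS. AUC and MRT were taken from per-animal time-concentration curves. Cmax is the maximum plasma level and Tmax the time to reach it.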

[10] = molecular target: Hepatocyte growth factor receptor (Homo sapiens) (UniProt P08581); assay: Inhibition of c-Met (unknown origin) at 1000 nM relative to control; outline: as §2
[11] = molecular target: Platelet-derived growth factor receptor alpha (Homo sapiens) (UniProt P16234); assay: Inhibition of PDGFR-alpha (unknown origin) at 1000 nM relative to control; outline: as §1
[12] = molecular target: Receptor tyrosine-protein kinase erbB-4 (Homo sapiens) (UniProt Q15303); assay: Inhibition of ErbB4 (unknown origin) at 100 nM relative to control; outline: as §1
[13] = molecular target: Focal adhesion kinase 1 (Homo sapiens) (UniProt Q05397); assay: Inhibition of FAK (unknown origin) at 1000 nM relative to control; outline: as §1
[14] = molecular target: Fibroblast growth factor receptor 2 (Homo sapiens) (UniProt P21802); assay: Inhibition of FGFR2 phosphorylation in human SNU-16 cells after 2 hrs by Western blot analysis; assay type: cell-based
Outline: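 SNU-16 cells exposed to compound for 2 h at 37 °C, lysed in 1× SDS sample buffer, resolved by 10% SDS-PAGE and blotted to nitrocellulose; probed for phospho-FGFR, FGFR2, phospho-ERK, ERK and GAPDH, then HRP anti-rabbit or anti-mouse IgG; enhanced chemiluminescence detection.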

[15] = molecular target: Ephrin type-A receptor 2 (Homo sapiens) (UniProt P29317); assay: Inhibition of EPH-A2 (unknown origin) at 10 nM relative to control; outline: as §1
[16] = molecular target: Insulin-like growth factor 1 receptor (Homo sapiens) (UniProt P08069); assay: Inhibition of IGF1R (unknown origin) at 10 nM relative to control; outline: as §1
Chain of Insulin-like growth factor 1 receptor (Homo sapiens) (P08069 31-736 limits assumed): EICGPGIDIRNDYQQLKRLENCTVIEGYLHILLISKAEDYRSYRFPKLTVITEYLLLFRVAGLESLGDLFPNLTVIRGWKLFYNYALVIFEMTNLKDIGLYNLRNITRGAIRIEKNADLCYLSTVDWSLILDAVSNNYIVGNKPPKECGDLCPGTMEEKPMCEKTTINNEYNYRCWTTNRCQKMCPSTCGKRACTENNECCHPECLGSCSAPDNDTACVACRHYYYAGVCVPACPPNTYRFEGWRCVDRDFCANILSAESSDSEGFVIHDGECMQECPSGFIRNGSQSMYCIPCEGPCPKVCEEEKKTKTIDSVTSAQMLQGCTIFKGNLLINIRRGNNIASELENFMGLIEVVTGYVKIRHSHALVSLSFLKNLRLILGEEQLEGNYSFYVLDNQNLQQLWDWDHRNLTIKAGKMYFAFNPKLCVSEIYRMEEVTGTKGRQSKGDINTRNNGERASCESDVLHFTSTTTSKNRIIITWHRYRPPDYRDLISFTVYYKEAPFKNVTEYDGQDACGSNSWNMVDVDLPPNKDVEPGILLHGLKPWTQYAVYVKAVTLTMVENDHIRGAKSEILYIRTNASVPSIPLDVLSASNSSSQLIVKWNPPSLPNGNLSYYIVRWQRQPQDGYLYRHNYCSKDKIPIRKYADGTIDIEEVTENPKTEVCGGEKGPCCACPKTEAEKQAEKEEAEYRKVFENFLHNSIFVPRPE
Chain of Insulin-like growth factor 1 receptor (Homo sapiens) (P08069 741-1367 limits assumed): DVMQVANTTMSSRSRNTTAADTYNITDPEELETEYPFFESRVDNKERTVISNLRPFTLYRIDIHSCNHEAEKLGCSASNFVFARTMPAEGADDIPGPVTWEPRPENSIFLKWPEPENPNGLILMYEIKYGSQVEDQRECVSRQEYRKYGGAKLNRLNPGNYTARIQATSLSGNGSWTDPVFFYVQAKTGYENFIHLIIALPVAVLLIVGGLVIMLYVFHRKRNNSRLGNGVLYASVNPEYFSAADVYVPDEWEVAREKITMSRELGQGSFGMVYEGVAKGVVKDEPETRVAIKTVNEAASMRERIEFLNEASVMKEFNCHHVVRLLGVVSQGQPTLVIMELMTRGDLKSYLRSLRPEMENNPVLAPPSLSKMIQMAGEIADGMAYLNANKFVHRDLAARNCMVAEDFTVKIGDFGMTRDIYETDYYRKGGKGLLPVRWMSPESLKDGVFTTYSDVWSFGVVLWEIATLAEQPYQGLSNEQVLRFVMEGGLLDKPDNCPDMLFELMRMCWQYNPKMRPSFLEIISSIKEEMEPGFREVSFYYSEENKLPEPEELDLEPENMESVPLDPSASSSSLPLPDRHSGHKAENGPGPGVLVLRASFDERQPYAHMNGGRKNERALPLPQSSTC

[17] = molecular target: Cyclin-dependent kinase 6 (Homo sapiens) (UniProt Q00534); assay: Inhibition of CDK6 (unknown origin) at 100 nM relative to control
[18] = Half life in ICR(CD-1) mouse at 10 mg/kg, po administered via gavage by triple quadrupole mass spectrometric analysis; assay type: ADME, organism-based; details: in vivo; outline: as §3

inhibition [1]: 86.9%
inhibition [2]: 10.4%
inhibition [3]: 100%
inhibition [4]: 27.2%
inhibition [5]: 6.8%
inhibition [6]: 0%
inhibition [7]: 80.6%
inhibition [8]: 83.6%
Cmax [9]: 1120 ng/mL
inhibition [10]: 47.5%
inhibition [11]: 100%
inhibition [12]: 0%
inhibition [13]: 81.7%
inhibition [14]: Dose-dependent effect
inhibition [15]: 86.6%
inhibition [16]: 0%
inhibition [17]: 2.6%
half-life [18]: 3.05 h
SMILES: Cc1ccc(C(=O)Nc2cccc(C(F)(F)F)c2)cc1-c1ccc2c(-c3cnn(C4CC4)c3)n[nH]c2c1
